Tests used:
Type in all cases: functional, cell-based
[1] = Cytotoxicity against human A549 cells assessed as inhibition of cell proliferation after 48 hrs by MTT assay; details: A549, 48 h
Outline: (§1)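 Cells grown in DMEM with 10% FBS, 100 U/mL penicillin, 100 μg/mL streptomycin, 37 °C, 5% CO2. Seeded 5 × 10^3 cells/well, 12 h, then exposed to compounds for 48 h. MTT (5 mg/mL stock) added for 4 h at 37 °C, formazan dissolved in DMSO, absorbance read at 570 nm. IC50 relative to untreated control. Triplicate, repeated twice; cis-platinum as positive control.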

[2] = Cytotoxicity against human MKN28 cells assessed as inhibition of cell proliferation after 48 hrs by MTT assay; details: MKN-28, 48 h; outline: as §1
[3] = Cytotoxicity against human MCF7 cells assessed as inhibition of cell proliferation after 48 hrs by MTT assay; details: MCF7, 48 h; outline: as §1

Compound: CO[C@H]1O[C@H](C=C(C)C)C[C@H]1[C@@H]1CC[C@]2(C)C3=CC[C@H]4C(C)(C)[C@@H](O)CC[C@]4(C)[C@H]3CC[C@@]12C
- IC50 [1]: > 10 µM
- IC50 [2]: 8.8 µM
- IC50 [3]: > 10 µM

Compound: CCO[C@H]1O[C@@H]([C@H](O)C(C)(C)O)C[C@H]1[C@@H]1CC[C@]2(C)C3=CC=C4C(C)(C)C(=O)CC[C@]4(C)C3=CC[C@@]12C
- IC50 [1]: > 10 µM
- IC50 [2]: > 10 µM
- IC50 [3]: > 10 µM

Compound: C[C@@H](C[C@@H](O)[C@H](O)C(C)(C)O)[C@@H]1CC=C2[C@]3(C)[C@H](O)[C@@H](O)[C@H]4C(C)(C)C(=O)CC[C@]4(C)[C@H]3CC[C@]21C
- IC50 [1]: > 10 µM
- IC50 [2]: > 10 µM
- IC50 [3]: > 10 µM

Compound: CCCCCC(=O)O[C@@H]1C[C@]2(C)C(=CC[C@H]2[C@]2(O)C[C@@H]([C@@H](O)C(C)(C)O)O[C@H]2OC)[C@]2(C)[C@H](O)C[C@H]3C(C)(C)C(=O)C=C[C@]3(C)[C@@H]12
- IC50 [1]: > 10 µM
- IC50 [2]: > 10 µM
- IC50 [3]: > 10 µM

Compound: CO[C@H]1O[C@@H](C=C(C)C)C[C@H]1[C@@H]1CC[C@]2(C)C3=CC[C@H]4C(C)(C)[C@@H](O)CC[C@]4(C)[C@H]3CC[C@@]12C
- IC50 [1]: > 10 µM
- IC50 [2]: > 10 µM
- IC50 [3]: > 10 µM

Compound: C[C@@H](C[C@@H](O)[C@@H](O)C(C)(C)O)[C@@H]1CC[C@]2(C)C3=CC[C@H]4C(C)(C)C(=O)CC[C@]4(C)[C@H]3CC[C@@]12C
- IC50 [1]: 8 µM
- IC50 [2]: 6.9 µM
- IC50 [3]: 8.5 µM

Compound: CCO[C@H]1O[C@@H]([C@H](O)C(C)(C)O)C[C@H]1[C@@H]1CC[C@]2(C)C3=CC[C@H]4C(C)(C)C(=O)CC[C@]4(C)[C@H]3CC[C@@]12C
- IC50 [1]: > 10 µM
- IC50 [2]: > 10 µM
- IC50 [3]: > 10 µM

Compound: CC1(C)OC[C@H]([C@@H]2CC[C@]3(C)C4=CC[C@H]5C(C)(C)[C@H](O)CC[C@]5(C)[C@H]4CC[C@@]23C)C[C@@H](O)[C@@H]1O
- IC50 [1]: > 10 µM
- IC50 [2]: > 10 µM
- IC50 [3]: > 10 µM

Compound: CC(C)(O)[C@H]1OC[C@H]([C@@H]2CC[C@]3(C)C4=CC[C@H]5C(C)(C)C(=O)CC[C@]5(C)[C@H]4CC[C@@]23C)C[C@H]1O
- IC50 [1]: > 10 µM
- IC50 [2]: > 10 µM
- IC50 [3]: > 10 µM

Compound: CCO[C@@H]1O[C@H]([C@@H](O)C(C)(C)O)C[C@H]1[C@@H]1CC[C@]2(C)C3=CC[C@H]4C(C)(C)[C@@H](O)CC[C@]4(C)C3=CC[C@@]12C
- IC50 [1]: > 10 µM
- IC50 [2]: 9.1 µM
- IC50 [3]: > 10 µM

Compound: CC(C)=CCC[C@H](C(=O)O)[C@@H]1CC[C@]2(C)C3=CC[C@@H]4[C@](C)(CC[C@H](O)[C@]4(C)CO)[C@H]3CC[C@@]12C
- IC50 [1]: > 10 µM
- IC50 [2]: 9.1 µM
- IC50 [3]: > 10 µM

Compound: CCO[C@H]1O[C@@H]([C@H](O)C(C)(C)O)C[C@H]1[C@@H]1CC[C@]2(C)C3=CC[C@H]4C(C)(C)C(=O)CC[C@]4(C)C3=CC[C@@]12C
- IC50 [1]: > 10 µM
- IC50 [2]: 8.3 µM
- IC50 [3]: > 10 µM

Compound: C[C@@H](C[C@@H](O)[C@H](O)C(C)(C)O)[C@@H]1CC=C2[C@]3(C)[C@H](O)C[C@H]4C(C)(C)C(=O)CC[C@]4(C)[C@H]3CC[C@]21C
- IC50 [1]: > 10 µM
- IC50 [2]: > 10 µM
- IC50 [3]: > 10 µM

Compound: CCO[C@H]1O[C@H](C=C(C)C)C[C@H]1[C@@H]1CC[C@]2(C)C3=CC[C@H]4C(C)(C)[C@@H](O)CC[C@]4(C)[C@H]3CC[C@@]12C
- IC50 [1]: > 10 µM
- IC50 [2]: > 10 µM
- IC50 [3]: > 10 µM

Compound: COC1OC(C=C(C)C)C[C@H]1[C@@H]1CC[C@]2(C)C3=CC[C@H]4C(C)(C)[C@H](O)CC[C@]4(C)[C@H]3CC[C@@]12C (some centres undefined)
- IC50 [1]: > 10 µM
- IC50 [2]: > 10 µM
- IC50 [3]: > 10 µM

Compound: C[C@@H](CC[C@H](O)C(C)(C)O)[C@@H]1CC[C@]2(C)C3=CC[C@H]4C(C)(C)C(=O)CC[C@]4(C)[C@H]3CC[C@@]12C
- IC50 [1]: > 10 µM
- IC50 [2]: 9.1 µM
- IC50 [3]: > 10 µM

Compound: CCO[C@@H]1O[C@@H]([C@H](O)C(C)(C)O)C[C@H]1[C@@H]1CC[C@]2(C)C3=CC[C@H]4C(C)(C)C(=O)CC[C@]4(C)[C@H]3CC[C@@]12C
- IC50 [1]: > 10 µM
- IC50 [2]: > 10 µM
- IC50 [3]: > 10 µM

Compound: C[C@@H](C[C@@H](O)[C@H](O)C(C)(C)O)[C@@H]1CC[C@]2(C)C3=CC(=O)[C@H]4C(C)(C)[C@@H](O)CC[C@]4(C)[C@H]3CC[C@@]12C
- IC50 [1]: > 10 µM
- IC50 [2]: > 10 µM
- IC50 [3]: > 10 µM

Compound: COC(=O)[C@@H](CCC=C(C)C)[C@@H]1CC[C@]2(C)C3=CC[C@@H]4[C@](C)(CCC(=O)[C@]4(C)CO)[C@H]3CC[C@@]12C
- IC50 [1]: > 10 µM
- IC50 [2]: 8.3 µM
- IC50 [3]: > 10 µM

Compound: CC(C)(O)[C@H]1OC[C@H]([C@H]2CC[C@]3(C)C4=CC[C@H]5C(C)(C)C(=O)CC[C@]5(C)[C@H]4CC[C@@]23C)C[C@H]1O
- IC50 [1]: 7 µM
- IC50 [2]: 6.7 µM
- IC50 [3]: 9.9 µM

Compound: CCO[C@@H]1O[C@@H](C=C(C)C)C[C@H]1[C@@H]1CC[C@]2(C)C3=CC[C@H]4C(C)(C)[C@@H](O)CC[C@]4(C)[C@H]3CC[C@@]12C
- IC50 [1]: 8.3 µM
- IC50 [2]: 7.9 µM
- IC50 [3]: > 10 µM

Compound: CC(C)(O)[C@@H]1[C@@H](O)[C@H]([C@@H]2CC=C3[C@]4(C)[C@H](O)C[C@H]5C(C)(C)[C@H](O)CC[C@]5(C)[C@H]4CC[C@]32C)C[C@H]1O
- IC50 [1]: > 10 µM
- IC50 [2]: > 10 µM
- IC50 [3]: > 10 µM

Compound: CCO[C@H]1O[C@H](C(C)(C)O)[C@@H](O)C[C@H]1[C@@H]1CC[C@]2(C)C3=CC[C@H]4C(C)(C)C(=O)CC[C@]4(C)[C@H]3CC[C@@]12C
- IC50 [1]: > 10 µM
- IC50 [2]: > 10 µM
- IC50 [3]: > 10 µM

Compound: CO[C@@H]1O[C@H](C=C(C)C)C[C@H]1[C@@H]1CC[C@]2(C)C3=CC[C@H]4C(C)(C)[C@@H](O)CC[C@]4(C)[C@H]3CC[C@@]12C
- IC50 [1]: > 10 µM
- IC50 [2]: 9.8 µM
- IC50 [3]: > 10 µM

Compound: CO[C@@H]1O[C@H](C=C(C)C)C[C@H]1[C@@H]1CC[C@]2(C)C3=CC[C@H]4C(C)(C)[C@H](O)CC[C@]4(C)[C@H]3CC[C@@]12C
- IC50 [1]: > 10 µM
- IC50 [2]: > 10 µM
- IC50 [3]: > 10 µM

Compound: CCOC(=O)CC[C@]1(C)[C@H]2CC[C@@]3(C)[C@H]([C@@H](C)CC/C=C(\C)CO)CC[C@]3(C)C2=CC[C@H]1C(C)(C)O
- IC50 [1]: > 10 µM
- IC50 [2]: > 10 µM
- IC50 [3]: > 10 µM

Compound: C[C@@H](C[C@@H](O)[C@H](O)C(C)(C)O)[C@@H]1CC[C@]2(C)C3=C(C(=O)C[C@@]12C)[C@@]1(C)CCC(=O)C(C)(C)[C@@H]1CC3=O
- IC50 [1]: > 10 µM
- IC50 [2]: > 10 µM
- IC50 [3]: > 10 µM

Compound: CCO[C@H]1O[C@H](C(C)(C)O)[C@@H](O)C[C@H]1[C@@H]1CC[C@]2(C)C3=CC(=O)[C@H]4C(C)(C)C(=O)CC[C@]4(C)[C@H]3CC[C@@]12C
- IC50 [1]: > 10 µM
- IC50 [2]: 8.2 µM
- IC50 [3]: > 10 µM

— ChEMBL document CHEMBL3867438, “Cytotoxic Tirucallane and Apotirucallane Triterpenoids from the Stems of Picrasma quassioides” (J Nat Prod, 2016)
